Measured values from ChEMBL document CHEMBL1137504, “Effect of indole ethyl isothiocyanates on proliferation, apoptosis, and MAPK signaling in neuroblastoma cell lines” (Bioorg Med Chem Lett, 2007).
Blank lines part the entries; values can stand above or below the molecule they belong to. The source made the active and inactive calls. The calls are words filed in the database; no cut-off is given here.

Key:
SMS-KCNR [1] = assay: Cytotoxicity against SMS-KCNR cells after 48 hrs by MTS assay; format: functional, cell-based; details: Homo sapiens
Summary of the method: (§1)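 Cells were seeded at 5 × 10^5 per T75 flask and grown to about 80% confluency. Lines were NB (IMR-32, SH-SY5Y, SMS-KCNR, SK-N-SH) or primary human lung fibroblasts (LF1, passage 10). Cells were exposed to 2.5–40 μM drug for 48 hrs and viability was read by MTS. Triplicates were run, and values are mean ± SD of a representative experiment as % viability of untreated cells.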

SK-N-SH = assay: Cytotoxicity against human SK-N-SH cells after 48 hrs; format: functional, cell-based; summary of the method: as §1
SH-SY5Y = assay: Cytotoxicity against SH-SY5Y cells after 48 hrs by MTS assay; format: functional, cell-based; details: Homo sapiens; summary of the method: as §1
IMR-32 = assay: Cytotoxicity against IMR32 cells after 48 hrs by MTS assay; format: functional, cell-based; details: Homo sapiens; summary of the method: as §1
SMS-KCNR [2] = assay: Induction of apoptosis in SMS-KCNR cells assessed as increase in caspase 9 activation by Western blotting; format: functional, cell-based; details: Homo sapiens
Summary of the method: (§2)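 SMS-KCNR cells at about 80% confluency were treated with 3 μM drug for the indicated times, then lysed in NP-40 buffer with protease and phosphatase inhibitors. Lysates (50 μg protein per lane) were run on 12% SDS-PAGE and blotted to PVDF. Blots were blocked in 5% milk and probed overnight at 4 °C with 1:1000 primary antibodies in 5% BSA. Targets were phospho and total JNK, p38 and Akt, pro and active caspase-3, -8 and -9, and cleaved PARP-1, with β-actin as loading control.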

[3] = Cell cycle arrest in SMS-KCNR cells by accumulation at G2/M phase at 3 uM after 24 hrs by flow cytometry; format: functional, cell-based; details: Homo sapiens
Summary of the method: (§3)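 Cells were plated in 100 mm dishes at 7.5 × 10^5 per dish, left to attach overnight, then exposed to 3.0 μM drug for 12 or 24 hrs. Floating and scraped adherent cells were pooled and fixed in ice-cold 70% ethanol for 30 min. They were stained with 50 μg/mL propidium iodide plus 100 μg/mL RNase, 30 min at 37 °C in the dark. Flow cytometry read 10,000 gated single-cell events per sample. Results are given as % of cells per sub-population, with sub-G0/G1 taken as apoptotic.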

[4] = Cell cycle arrest in SMS-KCNR cells by accumulation at S phase at 3 uM after 24 hrs by flow cytometry; format: functional, cell-based; details: Homo sapiens; summary of the method: as §3
SMS-KCNR [5] = assay: Reduction of SMS-KCNR cell viability at 5 uM after 48 hrs in presence of Z-LEHD-FMK; format: functional, cell-based; details: Homo sapiens
Summary of the method: (§4)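 SMS-KCNR cells were pre-incubated for 2 hrs with 40 μM caspase inhibitor (Z-VAD-FM, Z-DEVD-FMK, Z-IETD-FMK or Z-LEHD-FMK). Drug was then added at 5.0 μM for 48 hrs and viability measured. Triplicates were run, and values are mean ± SD of a representative experiment as % viability of untreated cells.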

[6] = Cell cycle arrest in SMS-KCNR cells by accumulation at S phase at 3 uM after 12 hrs by flow cytometry; format: functional, cell-based; details: Homo sapiens; summary of the method: as §3
SMS-KCNR [7] = assay: Induction of apoptosis in SMS-KCNR cells assessed as increase in PARP1 activation by Western blotting; format: functional, cell-based; details: Homo sapiens; summary of the method: as §2
[8] = Cytotoxicity against lung fibroblast cells after 48 hrs by MTS assay; format: cell-based; details: human; summary of the method: as §1
[9] = molecular target: RAC-alpha serine/threonine-protein kinase (Homo sapiens) (UniProt P31749); assay: Inhibition of AKT in SMS-KCNR cells after 36 hrs by Western blotting; format: cell-based; summary of the method: as §2
[10] = Induction of apoptosis in SMS-KCNR cells at 3 uM after 24 hrs by flow cytometry; format: functional, Homo sapiens; summary of the method: as §3
SMS-KCNR [11] = assay: Inhibition of cell proliferation of SMS-KCNR cells […] after 48 hrs by BrdU assay; format: functional, cell-based; details: Homo sapiens
Summary of the method: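 SMS-KCNR cells were plated at 5 × 10^3 per well, attached overnight, and treated with 300 nM–5 μM drug for 48 hrs. BrdU (10 μM final) was added for a further 6 hrs. Fixed cells were incubated with anti-BrdU–peroxidase for 2 hrs at 37 °C, developed with TMB, stopped with sulfuric acid, and read at 450 nm after blank subtraction. Triplicates were run, expressed as % of untreated absorbance.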

[12] = molecular target: MAP kinase p38 (Homo sapiens) (UniProt O15264+Q15759+Q16539+P53778); assay: Effect on p38 activation in SMS-KCNR cells after 1 hr by Western blotting; format: cell-based; summary of the method: as §2
SMS-KCNR [13] = assay: Reduction of SMS-KCNR cell viability at 5 uM after 48 hrs in presence of Z-VAD-FM; format: functional, cell-based; details: Homo sapiens; summary of the method: as §4
[14] = Induction of apoptosis in SMS-KCNR cells at 3 uM after 12 hrs by flow cytometry; format: functional, Homo sapiens; summary of the method: as §3
SMS-KCNR [15] = assay: Reduction of SMS-KCNR cell viability at 5 uM after 48 hrs in presence of Z-DEVD-FMK; format: functional, cell-based; details: Homo sapiens; summary of the method: as §4
SMS-KCNR [16] = assay: Induction of apoptosis in SMS-KCNR cells assessed as increase in caspase 3 activation by Western blotting; format: functional, cell-based; details: Homo sapiens; summary of the method: as §2
SMS-KCNR [17] = assay: Effect on JNK activation in SMS-KCNR cells after 1 hr by Western blotting; format: cell-based; details: Homo sapiens; summary of the method: as §2
SMS-KCNR [18] = assay: Induction of apoptosis in SMS-KCNR cells assessed as increase in caspase 8 activation by Western blotting; format: functional, cell-based; details: Homo sapiens; summary of the method: as §2
[19] = Cell cycle arrest in SMS-KCNR cells by accumulation at G2/M phase at 3 uM after 12 hrs by flow cytometry; format: functional, cell-based; details: Homo sapiens; summary of the method: as §3
[20] = Cell cycle arrest in SMS-KCNR cells by accumulation at G0/G1 phase at 3 uM after 24 hrs by flow cytometry; format: functional, cell-based; details: Homo sapiens; summary of the method: as §3
SMS-KCNR [21] = assay: Reduction of SMS-KCNR cell viability at 5 uM after 48 hrs in presence of Z-IETD-FMK; format: functional, cell-based; details: Homo sapiens; summary of the method: as §4
SMS-KCNR [22] = assay: Cytotoxicity against SMS-KCNR cells at 2.5 uM to 5.0 uM after 48 hrs by MTS assay; format: functional, cell-based; details: Homo sapiens; summary of the method: as §1
[23] = Cell cycle arrest in SMS-KCNR cells by accumulation at G0/G1 phase at 3 uM after 12 hrs by flow cytometry; format: functional, cell-based; details: Homo sapiens; summary of the method: as §3

Chain of RAC-alpha serine/threonine-protein kinase (Homo sapiens) (P31749 whole entry): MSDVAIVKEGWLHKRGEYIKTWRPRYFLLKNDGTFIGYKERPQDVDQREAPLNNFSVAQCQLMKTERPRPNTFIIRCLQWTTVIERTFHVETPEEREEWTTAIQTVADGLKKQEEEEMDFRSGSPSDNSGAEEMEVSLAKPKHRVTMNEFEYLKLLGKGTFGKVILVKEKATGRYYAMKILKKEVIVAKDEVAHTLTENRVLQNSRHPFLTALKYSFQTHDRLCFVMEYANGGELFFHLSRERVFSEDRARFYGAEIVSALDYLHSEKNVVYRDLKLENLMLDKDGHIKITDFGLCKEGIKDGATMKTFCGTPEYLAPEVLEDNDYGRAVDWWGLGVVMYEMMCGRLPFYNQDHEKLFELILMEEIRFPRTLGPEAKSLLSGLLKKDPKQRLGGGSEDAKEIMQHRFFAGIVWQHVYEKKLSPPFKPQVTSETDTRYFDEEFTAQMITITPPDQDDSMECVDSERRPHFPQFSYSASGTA

SMILES: S=C=NCCc1c[nH]c2ccc(OCc3ccccc3)cc12
Activity (SMS-KCNR [1]): Dose-dependent effect | IC50 (SK-N-SH): < 2500 nM | Activity (SH-SY5Y): Dose-dependent effect | Activity (IMR-32): Dose-dependent effect

Activity [9]: Active | Activity [12]: Active
SMILES: Cc1cccc2c(CCN=C=S)c[nH]c12
Activity (SMS-KCNR [2]): Active | Activity [3]: 24.5% | Activity [4]: 6.5% | Activity (SMS-KCNR [5]): Active | Activity [6]: 7.3% | Activity (SMS-KCNR [7]): Active | Activity (SMS-KCNR [1]): Dose-dependent effect | Activity [8]: Not Active | Activity [10]: 18.8% | IC50 (SK-N-SH): < 2500 nM | Activity (SH-SY5Y): Dose-dependent effect | Activity (SMS-KCNR [11]): Active | Activity (SMS-KCNR [13]): Active | Activity [14]: 19.7% | Activity (SMS-KCNR [15]): Active | Activity (SMS-KCNR [16]): Active | Activity (IMR-32): Dose-dependent effect | Activity (SMS-KCNR [17]): Active | Activity (SMS-KCNR [18]): Active | Activity [19]: 26.3% | Activity [20]: 68.9% | Activity (SMS-KCNR [21]): Active | Activity (SMS-KCNR [22]): Active | Activity [23]: 66.4%
